Results from different studies.
Protocols differ between the studies behind these lines.
Cell line: HeLa
Observed: cell growth or viability

CC(=O)c1ccc(-c2cccc(NC(=O)CCc3cccc4c3B(O)OC4)c2)cc1 — IC50 (ATP luminescence; 72 h): 0.858 µM
NCCOc1cc(NC(=O)c2cccc(C(=O)Nc3cc(OCCN)c4ccccc4n3)n2)nc2ccccc12 — IC50 (ATP luminescence; 72 h): 1.2 µM
COC1=C2C[C@@H](C)C[C@H](OC)[C@H](O)[C@@H](C)/C=C(\C)[C@H](OC(N)=O)[C@@H](OC)/C=C\C=C(/C)C(=O)NC(=CC1=O)C2=O — IC50 (MTT): 0.651 µM
COc1nc(OCc2cccc(-c3ccccc3)c2C)ccc1CNCCNC(C)=O — IC50 (MTT): 3.6 µM
O=C(/C=C/c1cccc2c1B(O)OC2)Nc1ccccc1 — IC50 (ATP luminescence; 72 h): > 31.6 µM
COC(=O)CN=c1scc(-c2ccccc2)n1-c1ccc(Cl)cc1 — IC50 (MTT; 72 h): 17 µM
C[C@@H](O)C(=O)CCCCCCC(=O)Nc1ccccc1 — IC50 (XTT): > 50 µM
CC1(C)SC2C(NC(=O)C(NC(=O)C3=C(O)C(Cc4ccsc4)NC3=O)c3ccccc3)C(=O)N2C1C(=O)O (centres unmarked) — IC50 (ATP luminescence; 48 h): 58.9 µg/mL
COc1cc(C)cc2oc(-c3ccccc3Br)cc(=O)c12 — IC50 (MTT; 48 h): 76.3 µM
c1ccc(-c2ccccn2)nc1 — IC50 (MTT; 48 h): > 50 µM
COc1cc(C#CC#Cc2cc(OC)cc(OC)c2)cc(OC)c1 — IC50 (MTT; 24 h): 4.51 µg/mL
O=C(c1ccccc1)c1cc2c(-c3ccccc3)c(O)ccc2o1 — IC50: 35 µM
CC1(C)CC[C@]2(C(=O)O)CC[C@]3(C)C(=CC[C@@H]4[C@@]5(C)CC[C@H](O)C(C)(C)[C@@H]5CC[C@]43C)[C@@H]2C1 — IC50 (MTT; 48 h): 34.8 µM
NCCCOc1cc(NC(=O)c2cc(OCc3c[nH]nn3)cc(C(=O)Nc3cc(OCCCN)c4ccccc4n3)n2)nc2ccccc12 — IC50 (ATP luminescence; 72 h): > 40 µM
COc1ccc(C(=O)c2cc3c(-c4ccccc4)c(OC)ccc3o2)cc1 — IC50: 1.3 µM
C(C#Cc1ccccc1)#Cc1ccccc1 — IC50 (MTT; 24 h): 3.77 µg/mL
Cc1c(O)c(=O)ccn1CCO — IC50 (MTT; 72 h): ≥ 100 µM
CN(C)CCCOc1cc(NC(=O)c2cccc(C(=O)Nc3cc(OCCCN(C)C)c4ccccc4n3)n2)nc2ccccc12 — IC50 (ATP luminescence; 72 h): 3 µM
COc1cccc(-c2cccc(NC(=O)CCc3cccc4c3B(O)OC4)c2)c1 — IC50 (ATP luminescence; 72 h): 1.05 µM
Brc1ccc(C#CC#Cc2ccc(Br)cc2)cc1 — IC50 (MTT; 24 h): 16.3 µg/mL
CC1(C)SC2C(NC(=O)C(NC(=O)C3=C(O)C4(CC4)NC3=O)c3ccccc3)C(=O)N2C1C(=O)O (centres unmarked) — IC50 (ATP luminescence; 48 h): 103 µg/mL
COc1ccc(-c2cc(=O)c3c(OC)cc(OC)c(-c4c(OC)cc(OC)c5c(=O)cc(-c6ccc(OC)cc6)oc45)c3o2)cc1 — IC50 (MTT; 48 h): 39.5 µM
O=C(Nc1cc(OCCN2CCCC2)c2ccccc2n1)c1cc(OCc2ccc(F)cc2)cc(C(=O)Nc2cc(OCCN3CCCC3)c3ccccc3n2)n1 — IC50 (ATP luminescence; 72 h): 13 µM
COc1cc(C)cc2oc(-c3cccc(Br)c3)cc(=O)c12 — IC50 (MTT; 48 h): 32.9 µM
CCCC#CC#CCCC — IC50 (MTT; 24 h): 105 µg/mL
COc1cc(C)cc2oc(-c3ccc(C(F)(F)F)cc3)cc(=O)c12 — IC50 (MTT; 48 h): > 100 µM
NCCCOc1cc(NC(=O)c2cc(OCCN)cc(C(=O)Nc3cc(OCCCN)c4ccccc4n3)n2)nc2ccccc12 — IC50 (ATP luminescence; 72 h): 13.7 µM
COc1ccccc1C(=O)c1cc2c(-c3ccccc3)c(O)ccc2o1 — IC50: 24 µM
CC(C)(C)OCC1NC(=O)C(C(=O)NC(C(=O)NC2C(=O)N3C2SC(C)(C)C3C(=O)O)c2ccccc2)=C1O (centres unmarked) — IC50 (ATP luminescence; 48 h): 106 µg/mL
COc1ccc(OC)c(-c2c(C(=O)c3cc(OC)c(OC)c(OC)c3)sc3ccccc23)c1 — IC50 (MTT; 72 h): > 10 µM
CCOc1cc(OCC)cc(C(=O)O[C@@H]2CN3Cc4c(cc5c(c4OC)OCO5)[C@@]24C=C[C@H](OC)C[C@@H]34)c1 — IC50 (WST-1; 48 h): 5 µM
COc1ccc(-c2cc(=O)c3c(OC)cc(C)c(-c4c(C)cc(OC)c5c(=O)cc(-c6ccc(OC)cc6)oc45)c3o2)cc1 — IC50 (MTT; 48 h): 41.4 µM
Oc1c(Br)cc(Br)c2cccnc12 — IC50 (MTT; 48 h): 83.2 µM
COC(=O)CN=c1scc(-c2ccccc2)n1-c1ccc(OC)cc1 — IC50 (MTT; 72 h): 6.75 µM
NCCOc1cc(C(=O)Nc2cc(OCCN)c3ccccc3n2)nc(C(=O)Nc2cc(OCCN)c3ccccc3n2)c1 — IC50 (ATP luminescence; 72 h): 2.5 µM
Cc1c(O)c(=O)ccn1-c1cccc(C(=O)O)c1 — IC50 (MTT; 72 h): 600 µM
COc1cc(C)c(-c2c(C)cc(OC)c3c(=O)cc(-c4ccccc4Br)oc23)c2oc(-c3ccccc3Br)cc(=O)c12 — IC50 (MTT; 48 h): 18.5 µM
c1cnc2c(c1)ccc1cccnc12 — IC50 (MTT; 48 h): > 50 µM
COc1cc(OC)c2c(=O)cc(-c3ccccc3)oc2c1-c1c(OC)cc(OC)c2c(=O)cc(-c3ccccc3)oc12 — IC50 (MTT; 48 h): 22.1 µM
CCN1CCN(C(=O)N[C@@H](C(=O)N[C@@H]2C(=O)N3[C@@H]2SC(C)(C)[C@@H]3C(=O)O)c2ccccc2)C(=O)C1=O — IC50 (ATP luminescence; 48 h): 68.2 µg/mL
O=C(Nc1cc(OCCN2CCCC2)c2ccccc2n1)c1cc(OCCN2CCCC2)cc(C(=O)Nc2cc(OCCN3CCCC3)c3ccccc3n2)n1 — IC50 (ATP luminescence; 72 h): 2.3 µM
C[C@@H](O)C(=O)CCCCC[C@@H]1NC(=O)[C@H]2CCCN2C(=O)[C@H](Cc2ccccc2)NC(=O)C(C)(C)NC1=O — IC50 (XTT): 0.17 µM
COc1cc(C)c(-c2c(C)cc(OC)c3c(=O)cc(-c4cccc(Br)c4)oc23)c2oc(-c3cccc(Br)c3)cc(=O)c12 — IC50 (MTT; 48 h): > 100 µM
CC1(C)SC2C(NC(=O)C(NC(=O)C3=C(O)CN(c4ccccc4)C3=O)c3ccccc3)C(=O)N2C1C(=O)O (centres unmarked) — IC50 (ATP luminescence; 48 h): 87 µg/mL
